# Data as given in ChEMBL document CHEMBL5236609, “Optimization of 1,2,4-Triazole-3-thiones toward Broad-Spectrum Metallo-β-lactamase Inhibitors Showing Potent Synergistic Activity on VIM- and NDM-1-Producing Clinical Isolates” (J Med Chem, 2022).
# What was measured:
# Bacteria [1] = test: Binding affinity to bacterial VIM-2 (unknown origin) assessed as Gibbs free energy by isothermal calorimetric assay
# Procedure, shortened: (§1)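 ITC at 25 °C. VIM-2 at 19 μM in 10 mM HEPES-NaOH, 0.15 M NaCl, pH 7.5 with DMSO matched to 1%, titrated with compound at 200 μM: one 0.5 μL injection, then 19 × 2 μL at 150 s intervals. Buffer dilution heats subtracted. Nonlinear fit gives n, Ka and ΔH°; values regarded as apparent.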
# Klebsiella pneumoniae [2] = test: Antimicrobial activity against blaVIM-1-producing multidrug-resistant Klebsiella pneumoniae 7023 clinical isolate assessed as meropenem MIC using cation-adjusted Mueller-Hinton broth at 4 ug/ml by broth microdilution method (reference value: […] ug/ml); format: functional; conditions: dose 4 µg/ml
# Procedure, shortened: (§2)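 Checkerboard broth microdilution in cation-supplemented Mueller–Hinton broth, inoculum 5×10^4 CFU/well, per CLSI. […] The average fractional inhibitory concentration index was computed from the checkerboard.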
# [3] = Binding affinity to bacterial VIM-2 (unknown origin) assessed as dissociation constant by isothermal calorimetric assay; design: species or system Bacteria; procedure, shortened: as §1
# Escherichia coli [4] = test: Antimicrobial activity against blaNDM-1-producing multidrug-resistant Escherichia coli SI-004 clinical isolate assessed as meropenem MIC using cation-adjusted Mueller-Hinton broth at 16 ug/ml by broth microdilution method (reference value: 64 ug/ml); format: functional; conditions: dose 16 µg/ml; procedure, shortened: as §2
# Bacteria [5] = test: Binding affinity to bacterial VIM-2 (unknown origin) assessed as association constant by isothermal calorimetric assay; procedure, shortened: as §1
# Escherichia coli [6] = test: Antimicrobial activity against blaNDM-1-producing multidrug-resistant Escherichia coli SI-004 clinical isolate assessed as meropenem MIC using cation-adjusted Mueller-Hinton broth at 32 ug/ml by broth microdilution method (reference value: 64 ug/ml); format: functional; conditions: dose 32 µg/ml; procedure, shortened: as §2
# Escherichia coli [7] = test: Antimicrobial activity against blaNDM-1-producing multidrug-resistant Escherichia coli SI-004 clinical isolate assessed as meropenem MIC using cation-adjusted Mueller-Hinton broth at 8 ug/ml by broth microdilution method (reference value: 64 ug/ml); format: functional; conditions: dose 8 µg/ml; procedure, shortened: as §2
# Klebsiella pneumoniae [8] = test: Antimicrobial activity against blaVIM-4-producing multidrug-resistant Klebsiella pneumoniae VA-416/02 clinical isolate assessed as meropenem MIC using cation-adjusted Mueller-Hinton broth at 0.5 ug/ml by broth microdilution method (reference value: […] ug/ml); format: functional; conditions: dose 0.5 µg/ml; procedure, shortened: as §2
# Klebsiella pneumoniae [9] = test: Antimicrobial activity against blaVIM-1-producing multidrug-resistant Klebsiella pneumoniae 7023 clinical isolate assessed as meropenem MIC using cation-adjusted Mueller-Hinton broth at 1 ug/ml by broth microdilution method (reference value: […] ug/ml); format: functional; conditions: dose 1 µg/ml; procedure, shortened: as §2
# Klebsiella pneumoniae [10] = test: Antimicrobial activity against blaVIM-1-producing multidrug-resistant Klebsiella pneumoniae 7023 clinical isolate assessed as meropenem MIC using cation-adjusted Mueller-Hinton broth at 2 ug/ml by broth microdilution method (reference value: […] ug/ml); format: functional; conditions: dose 2 µg/ml; procedure, shortened: as §2
# Klebsiella pneumoniae [11] = test: Antimicrobial activity against blaVIM-1-producing multidrug-resistant Klebsiella pneumoniae 7023 clinical isolate assessed as meropenem MIC using cation-adjusted Mueller-Hinton broth at 8 ug/ml by broth microdilution method (reference value: […] ug/ml); format: functional; conditions: dose 8 µg/ml; procedure, shortened: as §2
# Klebsiella pneumoniae [12] = test: Antimicrobial activity against blaVIM-4-producing multidrug-resistant Klebsiella pneumoniae VA-416/02 clinical isolate assessed as meropenem MIC using cation-adjusted Mueller-Hinton broth at 2 ug/ml by broth microdilution method (reference value: […] ug/ml); format: functional; conditions: dose 2 µg/ml; procedure, shortened: as §2
# Klebsiella pneumoniae [13] = test: Antimicrobial activity against blaVIM-4-producing multidrug-resistant Klebsiella pneumoniae VA-416/02 clinical isolate assessed as meropenem MIC using cation-adjusted Mueller-Hinton broth at 1 ug/ml by broth microdilution method (reference value: […] ug/ml); format: functional; conditions: dose 1 µg/ml; procedure, shortened: as §2
# Klebsiella pneumoniae [14] = test: Antimicrobial activity against blaVIM-4-producing multidrug-resistant Klebsiella pneumoniae VA-416/02 clinical isolate assessed as meropenem MIC using cation-adjusted Mueller-Hinton broth at 32 ug/ml by broth microdilution method (reference value: […] ug/ml); format: functional; conditions: dose 32 µg/ml; procedure, shortened: as §2
# Klebsiella pneumoniae [15] = test: Antimicrobial activity against blaVIM-4-producing multidrug-resistant Klebsiella pneumoniae VA-416/02 clinical isolate assessed as meropenem MIC using cation-adjusted Mueller-Hinton broth at 8 ug/ml by broth microdilution method (reference value: […] ug/ml); format: functional; conditions: dose 8 µg/ml; procedure, shortened: as §2
# Bacteria [16] = test: Inhibition of bacterial Metallo-beta-lactamase VIM-1 (unknown origin) at 100 uM relative to control
# Procedure, shortened: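 Reporter-substrate assay with purified MBL (1–70 nM final) in 50 mM HEPES pH 7.5 at 30 °C. […] Inhibitor 0.5–1000 μM final. Ki derived from the v0/vi vs [I] slope assuming competitive inhibition, or from a Dixon plot. Ki given when inhibition >70%, otherwise % inhibition at 100 μM. Triplicate.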
# Bacteria [17] = test: Binding affinity to bacterial VIM-2 (unknown origin) assessed as change in enthalpy by isothermal calorimetric assay; procedure, shortened: as §1
# Klebsiella pneumoniae [18] = test: Antimicrobial activity against blaVIM-4-producing multidrug-resistant Klebsiella pneumoniae VA-416/02 clinical isolate assessed as meropenem MIC using cation-adjusted Mueller-Hinton broth at 16 ug/ml by broth microdilution method (reference value: […] ug/ml); format: functional; conditions: dose 16 µg/ml; procedure, shortened: as §2
# Klebsiella pneumoniae [19] = test: Antimicrobial activity against blaVIM-1-producing multidrug-resistant Klebsiella pneumoniae 7023 clinical isolate assessed as meropenem MIC using cation-adjusted Mueller-Hinton broth at 32 ug/ml by broth microdilution method (reference value: […] ug/ml); format: functional; conditions: dose 32 µg/ml; procedure, shortened: as §2
# Escherichia coli [20] = test: Antimicrobial activity against blaNDM-1-producing multidrug-resistant Escherichia coli SI-004 clinical isolate assessed as meropenem MIC using cation-adjusted Mueller-Hinton broth at 2 ug/ml by broth microdilution method (reference value: 64 ug/ml); format: functional; conditions: dose 2 µg/ml; procedure, shortened: as §2
# Klebsiella pneumoniae [21] = test: Antimicrobial activity against blaVIM-4-producing multidrug-resistant Klebsiella pneumoniae VA-416/02 clinical isolate assessed as meropenem MIC using cation-adjusted Mueller-Hinton broth at 4 ug/ml by broth microdilution method (reference value: […] ug/ml); format: functional; conditions: dose 4 µg/ml; procedure, shortened: as §2
# Escherichia coli [22] = test: Antimicrobial activity against blaNDM-1-producing multidrug-resistant Escherichia coli SI-004 clinical isolate assessed as meropenem MIC using cation-adjusted Mueller-Hinton broth at 4 ug/ml by broth microdilution method (reference value: 64 ug/ml); format: functional; conditions: dose 4 µg/ml; procedure, shortened: as §2
structure (smiles),measurement,setting,value
O=C(O)[C@H](CCCn1c(-c2ccccc2)n[nH]c1=S)N(Cc1c[nH]cn1)Cc1c[nH]cn1,deltaG,Bacteria [1],-8.4 kcal/mol
same,MIC,Klebsiella pneumoniae [2],2 µg/mL
same,Kd,[3],700 nM
same,MIC,Escherichia coli [4],0.06 µg/mL
same,Ka,Bacteria [5],1.4 10^6/M
same,MIC,Escherichia coli [6],0.03 µg/mL
same,MIC,Escherichia coli [7],32 µg/mL
same,MIC,Klebsiella pneumoniae [8],16 µg/mL
same,MIC,Klebsiella pneumoniae [9],8 µg/mL
same,MIC,Klebsiella pneumoniae [10],4 µg/mL
same,MIC,Klebsiella pneumoniae [11],1 µg/mL
same,MIC,Klebsiella pneumoniae [12],4 µg/mL
same,MIC,Klebsiella pneumoniae [13],8 µg/mL
same,MIC,Klebsiella pneumoniae [14],0.03 µg/mL
same,MIC,Klebsiella pneumoniae [15],1 µg/mL
same,inhibition,Bacteria [16],57%
same,deltaH,Bacteria [17],-9.8 kcal/mol
same,MIC,Klebsiella pneumoniae [18],0.06 µg/mL
same,MIC,Klebsiella pneumoniae [19],0.03 µg/mL
same,MIC,Escherichia coli [20],64 µg/mL
same,MIC,Klebsiella pneumoniae [21],2 µg/mL
same,MIC,Escherichia coli [22],32 µg/mL
